From PubChem
IMP-1 inhibitor = IMP-1 metallo-beta-lactamase inhibitors, primary screen, biochemical, epi-absorbance readout, Pseudomonas aeruginosa enzyme. metallo-beta-lactamase IMP-1 (Pseudomonas aeruginosa). purified IMP-1, nitrocefin hydrolysis, epi-absorbance fluorescence. inhibition, % at 5.6 µM. actives 0.45% (n = 290,000);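 active = inhibition above the mean plus 3 SD of all compounds in the same screening run, cut at about 4.5% in these data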;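 also: 0% = IMP-1 with DMSO and 100% = DMSO wells lacking enzyme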
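Assay system: purified IMP-1; Quantity: IMP-1 0.2 nM before substrate addition; Medium: HEPES buffer pH 7.1 with ZnSO4 and Brij 35; Incubation: 15 min enzyme–compound preincubation, then 25 min nitrocefin reaction, 25 °C; Signal: fluorescence quenching readout, ex 480/em 530 nm; Controls: DMSO with and without IMP-1; Repeats: singlicate testing.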
SUMO HTRF inh = inhibitors of in vitro SUMOylation cascade, primary screen, biochemical, HTRF, uHTS; SUMO-conjugating enzyme UBC9 (Homo sapiens), P63279; HTRF SUMOylation assay, SAE1/SAE2 + UBC9; inhibition, % at 35 µM; actives 0.36% (n = 290,000); AID 2006, 2009; in the data active = inhibition above about 50%, passing the limit was not always enough
Target sequence (P63279 whole entry, looked up): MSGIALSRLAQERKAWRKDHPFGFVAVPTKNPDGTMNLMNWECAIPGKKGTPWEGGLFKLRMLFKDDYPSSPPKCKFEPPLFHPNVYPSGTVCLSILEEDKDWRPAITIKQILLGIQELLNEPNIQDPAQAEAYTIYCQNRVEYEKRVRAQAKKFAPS
HCV NS3 hel inh = inhibitors of HCV NS3 helicase, primary screen, biochemical, Cy5 molecular beacon fluorescence; NS3 helicase DNA unwinding; Hepatitis C virus NS3 helicase; inhibition, % at 10.9 µM; actives 0.56% (n = 290,000); AID 1800, 2009;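 active = inhibition above the mean of all tested compounds plus 3 SD, set per campaign, cut at about 35% in these data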;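 also: 0% = DMSO wells and 100% = thioflavine S control wells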
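System: HCV NS3 helicase fragment; control set: DMSO and thioflavine S; technique: Cy5 fluorescence at 0 and 60 min, beacon hairpin quenching; reagent: beacon DNA duplex substrate plus ATP; replicates: singlicate; schedule: 1 h reaction at 25 °C, ATP-initiated; medium: MOPS buffer pH 6.5 with MgCl2, DTT, Tween20, BSA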
HCV core dimer = inhibitors of HCV core protein dimerization, primary screen, biochemical, TR-FRET, high-throughput. TR-FRET GST/Flag-core106 dimerization, 1536-well. inhibition, % at 5 µM. actives 0.33% (n = 300,000). AID 1899, 2009;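 active = inhibition above the mean of all tested compounds plus 3 SD, set per screening campaign, cut at about 45% in these data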
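Assay system: GST-tagged and Flag-tagged HCV core protein residues 1-106 / Times: compound-protein-antibody incubation 4 h at 22.5 °C / Signal: time-resolved FRET, ex 340 nm, em 617 and 671 nm / Evaluation: % inhibition based on acceptor/donor emission ratio / Benchmarks: wells lacking GST-core106 and wells with excess unlabelled core106 / Repeats: singlicate, one well per compound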
PHOSPHO1 block = PubChem AID 1565; actives 1.1% (n = 290,000); inhibition, % at 13.3 µM; recombinant PHOSPHO1, absorbance phosphatase assay; in the data active = inhibition above about 60%
Target sequence (Q8TCT1 whole entry, looked up): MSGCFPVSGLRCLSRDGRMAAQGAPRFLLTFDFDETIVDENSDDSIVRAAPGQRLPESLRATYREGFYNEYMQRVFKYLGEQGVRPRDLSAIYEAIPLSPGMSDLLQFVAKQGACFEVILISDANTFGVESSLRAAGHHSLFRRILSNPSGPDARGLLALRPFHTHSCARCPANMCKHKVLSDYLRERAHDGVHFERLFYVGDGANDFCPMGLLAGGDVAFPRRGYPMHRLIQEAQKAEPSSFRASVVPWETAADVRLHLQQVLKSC
VIM-2 inh = VIM-2 metallo-beta-lactamase inhibitors, primary screen, biochemical, epi-absorbance readout, Pseudomonas aeruginosa enzyme | actives 0.89% (n = 290,000) | purified VIM-2, nitrocefin hydrolysis, epi-absorbance fluorescence | inhibition, % at 5.6 µM;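 active = inhibition above the mean of all tested compounds plus 3 SD, cutoff set per screening run, cut at about 7.5% in these data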;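 also: red hydrolysis product quenches plate fluorescence so inhibitors raise well fluorescence; 0% = enzyme with DMSO and 100% = DMSO without enzyme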
Starred values were filed as active, the others as inactive; / = not tested or not shown. Hits are enriched below; roughly 3.1% of the tested compounds scored in any of these assays.

SMILES	IMP-1 inhibitor	SUMO HTRF inh	HCV NS3 hel inh	HCV core dimer	PHOSPHO1 block	VIM-2 inh
Cc1ccc(OCc2n[nH]c(=S)n2Cc2ccccc2)cc1	-3	-6	-6	0	-59	-4
O=C(NNC(=O)c1ccc(S(=O)(=O)N2CCOCC2)cc1)c1ccccc1	-4	-2	-6	-4	18	0
Cc1ccc(-n2c(Cn3nc(C(F)(F)F)cc3C)n[nH]c2=S)cc1	-1	11	-2	-2	81*	-5
Cc1ccc2c(c1C)NC(C)CC2C (stereo unspecified)	5.0*	-6	18	-11	-14	2
O=C(CSc1ccc2nnc(-c3cccc(F)c3)n2n1)NCc1ccco1	0	36	11	8	65*	2
COc1cc(OC)cc(C(=O)OC/C(O)=C(\C#N)c2nc3ccccc3[nH]2)c1	-1	36	-4	3	24	-2
COCCn1nnnc1C(c1ccc(Cl)cc1)N1CCSCC1 (stereo unspecified)	-1	19	6	5	74*	-3
Cc1c(OC(=O)c2ccc([N+](=O)[O-])cc2)c2c(c[n+]1C)COC(C)(C)OC2	-2	-4	0	-3	103*	0
CCCN(CCC)C(=O)CSc1nc2n[nH]c(C)c2c(=N)n1-c1ccc(OCC)cc1	-3	2	-8	13	23	-4
COc1ccc(C2Nc3ccccc3C(=O)N2C2CCCCC2)cc1 (stereo unspecified)	-1	12	-8	4	6	-3
Cc1ncc2c(c1OC(=O)c1ccccc1)COC(C)(C)OC2	-2	-8	11	3	11	-5
O=[N+]([O-])c1ccc(-c2c[nH]c(=S)[nH]2)cc1	-5	-2	19	53*	-28	-4
CCc1ccc2nc(N(CCN(C)C)C(=O)c3ccc4ncsc4c3)sc2c1	-4	21	-75	-2	33	-3
CCOC(=O)c1sc(NC(=O)Cc2ccc(C)cc2)nc1C	-4	-12	-7	2	62*	-2
C/C(=N\NC(N)=S)c1ccc(-n2ccnc2)cc1	-2	-4	0	7	25	10.0*
Cc1ccc(C(=O)OCC(=O)Nc2sc3c(c2C#N)CCCCC3)cc1NC(=O)c1ccco1	-2	-14	13	32	3	-2
Cc1cc(C(=O)NCc2ccco2)c2ccccc2n1	-1	10	0	4	20	-1
Cc1ccc(NS(=O)(=O)c2ccc(NC(=O)c3ccc(-c4ccccc4)cc3)cc2)c(C)c1	-3	/	1	46*	/	-1
CC(C)(C)c1ccc(C(=O)NCC(=O)OCC(=O)Nc2nc(-c3ccc(F)cc3)cs2)cc1	-2	-24	2	7	62*	0
Cc1ccc([N+](=O)[O-])cc1NC(=O)C(Sc1ccccc1)c1ccccc1 (stereo unspecified)	-2	6	5	-1	6	-4
COc1cccc(NC(=O)CN(C)S(=O)(=O)c2ccc3[nH]c(=O)oc3c2)c1	-1	/	34	-19	58	-1
Cc1nc2ccccc2c2oc(C(=O)N3CCc4ccccc4C3)cc12	-4	-11	4	4	5	4
CN(C)c1ccc(NC(=O)c2ccc(COc3cccc(Cl)c3)o2)cc1	-2	-30	-9	1	92*	-3
COc1ccc(/C=N\Nc2ncc(F)c(N3CCOCC3)n2)cc1OC	-4	14	-6	-1	28	-4
COC(=O)c1csc2c(C(F)(F)F)cc(N3CCN(C(=O)Nc4ccccc4)CC3)nc12	-2	23	5	0	13	1
SMILES	IMP-1 inhibitor	SUMO HTRF inh	HCV NS3 hel inh	HCV core dimer	PHOSPHO1 block	VIM-2 inh
CCOC(=O)CC(=O)CSc1nnc(Cn2c(=O)sc3ccccc32)n1C	-1	-5	22	1	71*	4
CC1=[N+](C)c2c(ccc3cccnc23)C1(C)C	-1	90*	6	/	-79	2
CCC(C)(C)NC(=O)C(c1cccc(OC)c1OC)N(C(=O)CCC(=O)Nc1cc(C)on1)c1ccc2c(c1)OCCO2 (stereo unspecified)	-4	6	-10	-1	36	-2
CCOC(=O)c1cc(=O)n2nc(-c3ccc(C)cc3)nc2s1	-1	17	-2	-2	75*	-1
Cc1c(Br)c([N+](=O)[O-])nn1C(C)C(=O)N1CCc2ccccc2C1 (stereo unspecified)	-4	0	15	-23	20	-2
O=C(Nc1ccc(F)cc1)c1ccc2c(=O)n(CC3CCCO3)c(=S)[nH]c2c1 (stereo unspecified)	-2	-7	10	8	24	-3
O=c1c2ccccc2nnn1Cc1cccc2ccccc12	-3	9	-7	11	37	-2
CCOC(=O)C1CCCN(Cc2cccs2)C1 (stereo unspecified)	-1	5	-1	-3	73*	-2
N#CC1=C2SCN(Cc3ccco3)CN2C(=O)CC1c1ccc(Cl)cc1 (stereo unspecified)	-1	10	20	-2	76*	-2
Cc1cc(=O)n2c(sc3ccccc32)c1C#N	-3	0	2	-1	11	-2
COCCC(=O)N1CCCC(C(=O)c2ccccc2SC)C1 (stereo unspecified)	19*	/	-18	-4	/	-2
N#CC1=C2SCN(Cc3ccccc3)CN2C(=O)CC1c1ccc2c(c1)OCO2 (stereo unspecified)	1	4	15	4	63*	0
Cc1cc2[nH]c3c(c[n+](C)c4ccccc34)c2cc1C	11*	22	27	1	-71	6
CCn1c(SCc2nc3ccccc3c(=O)[nH]2)nnc1C(C)NC(=O)c1ccccc1 (stereo unspecified)	0	8	-5	2	-1	-1
O=C(/C=C/c1ccc(Br)o1)OCc1nc2ccsc2c(=O)[nH]1	/	/	/	74.8*	/	/
CNC(=O)c1c(O)c2cccc3c2n(c1=O)CCC3	-3	5	8	/	-2	9.5*
Nn1c(Cc2cccc3ccccc23)nnc1SCn1nnc2ccccc2c1=O	-3	13	-11	8	87*	-1
CCOc1cc(CNCc2cccnc2)ccc1OCC(=O)NC(C)(C)C	-2	13	7	-3	73*	-1
